Source: PubChem
E-selectin induc – E-selectin induction on HUVECs; P16581; HUVEC E-selectin immunofluorescence imaging; normalized: neutral wells 0, TNF-alpha wells 100; activation, % at 7.58 µM; 260,000 tested, 0.37% active;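 active = mean E-selectin-positive cell signal at least 10% of the positive control, reached in at least 60% of replicates, without over 20% cell loss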
Target sequence (P16581 whole entry, looked up): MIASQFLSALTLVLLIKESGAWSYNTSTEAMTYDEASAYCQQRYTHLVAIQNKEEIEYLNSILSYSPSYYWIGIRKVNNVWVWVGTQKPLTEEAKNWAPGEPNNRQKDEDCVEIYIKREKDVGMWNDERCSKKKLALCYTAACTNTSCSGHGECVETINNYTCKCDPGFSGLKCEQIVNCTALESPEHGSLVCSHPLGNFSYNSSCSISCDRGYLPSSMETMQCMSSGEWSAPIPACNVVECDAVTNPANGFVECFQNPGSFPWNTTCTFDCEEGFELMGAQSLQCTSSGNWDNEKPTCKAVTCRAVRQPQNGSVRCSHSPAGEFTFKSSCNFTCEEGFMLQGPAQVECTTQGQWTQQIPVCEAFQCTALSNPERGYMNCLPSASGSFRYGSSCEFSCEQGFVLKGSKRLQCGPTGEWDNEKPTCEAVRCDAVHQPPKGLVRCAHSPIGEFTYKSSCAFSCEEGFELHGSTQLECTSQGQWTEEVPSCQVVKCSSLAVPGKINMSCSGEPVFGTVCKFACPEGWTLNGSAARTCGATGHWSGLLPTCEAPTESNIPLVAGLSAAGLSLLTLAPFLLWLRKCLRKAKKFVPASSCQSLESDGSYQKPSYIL
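Test system: HUVEC; input: 3,000 HUVEC/well; measured by: immunofluorescence imaging; read-out: % PE-positive cells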
FGF22 binding – FGF22 (human) thermal shift binding; 340,000 tested, 1.5% active; activity (Tm shift, normalised), % at 9.99 µM; AID 651658; recombinant FGF22 thermal shift, SYPRO orange fluorescence; percent of sucrose octasulfate shift, DMSO zero;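 active = mean Tm shift, scaled 0 neutral to 100 positive control, at about 1.3% or above, every replicate too, limit read from the data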
SIRT5 inh – blocks human SIRT5 desuccinylation of peptide. 330,000 tested, 1.1% active. inhibition, % at 15 µM. Q9NXA8. Purified SirT5, succinyl-peptide AMC, trypsin-coupled fluorescence; in the data active = inhibition above about 15%
Ecoli rRNA inh – inhibits bacterial ribosomal RNA function over humanized ribosomes; 350,000 tested, 1.6% active; E. coli WT GFP vs humanized-ribosome RFP mutants, fluorescence, 24 h; hits give low values; DMSO median 0, no signal -100; GFP signal change (wild-type ribosome), % (concentration not given with the values);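 active = significant combined selectivity score with lowered wild-type GFP, culture density cut under 30%, mutant RFP and density less affected; inactive = any of these conditions unmet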
FN deposition inh – fibronectin deposition inhibition | inhibition, % at 12.6 µM | AH1F fibroblasts, Alexa488-fibronectin deposition fluorescence, overnight | 350,000 tested, 0.086% active | AID 743247;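 active = mean inhibition across replicates of 30% or more, regardless of how many single replicates reach that level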;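 also: positive control wells lacked labelled fibronectin entirely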
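Material: AH1F fibroblast monolayer depositing Alexa488-labelled fibronectin into matrix | Input: 10000 AH1F cells/well | Medium: DMEM plus 2% serum, read in PBS | Reagent: Alexa488-fibronectin, 24 nM final in well | Compound dosing: One dose per compound, pinned | Schedule: 1 h adhesion, overnight exposure | Measured by: Fluorescence at 485 nm excitation, 525 nm emission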
Statin myotox sup – suppressors of simvastatin-induced myotoxicity in C2C12 myotubes. ATP luminescence, 48 h; scaled: DMSO 0, geranylgeraniol control 100. rescue of ATP level, % at 7.49 µM. 330,000 tested, 0.78% active. AID 602340;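 active = mean ATP rescue above about 67%, or every replicate alone reaching that limit, limit read from the data, passing the limit was not always enough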;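 also: myotubes were challenged with 10 µM simvastatin during compound exposure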
Starred values were filed as active, the others as inactive; ? = inconclusive; / = no result given. Most compounds without a hit are left out; they make up all but 4% or so of the library.

SMILES	E-selectin induc	FGF22 binding	SIRT5 inh	Ecoli rRNA inh	FN deposition inh	Statin myotox sup
COc1ccc(NC(=O)Nc2cccc3c2O[C@@H](CN(C)C(=O)Nc2ccc4c(c2)OCO4)[C@@H](C)CN([C@H](C)CO)C3=O)cc1	0	0	5	-1	/	-12
COc1ccc(S(=O)(=O)Nc2ccc3c(c2)C(=O)N([C@H](C)CO)C[C@@H](C)[C@H](CN(C)S(=O)(=O)c2ccc(F)cc2)OCCCC[C@@H](C)O3)cc1	0	0	11	0	/	?
Cc1ccc(S(=O)(=O)N(Cc2ccccc2)C(C)C)cc1	0	0	4	-24	-10	-4
c1ccc(Cn2cc(CSc3ccccc3)nn2)cc1	0	0	1	-33*	-5	0
Cc1cccc(NC(=O)CN2C(=O)N/C(=C/c3cc(C)n(-c4ccncc4)c3C)C2=O)c1	0	0	-4	/	-2	/
CCCCNC(=O)c1onc(CSc2ccc(Cl)cc2)c1C(=O)NCCCC	1	35*	0	-25	-12	-8
O=C(C[C@H]1C=C[C@@H](NC(=O)c2cccnc2)[C@H](CO)O1)NCc1ccncn1	0	/	8	2	3	/
COc1ccccc1C(CNC(=O)c1cccc(S(=O)(=O)N2CCCc3ccccc32)c1)N(C)C (configuration not stated)	0	0	-8	-8	5	-8
CSCCC(NS(=O)(=O)c1ccccc1)C(=O)OCc1cc(=O)oc2cc(O)ccc12 (configuration not stated)	/	0	-30	-22*	4	0
CCCC(=O)N1CC2(C1)CN(S(=O)(=O)c1ccc(C)cc1)[C@H](CO)c1[nH]c3cc(OC)ccc3c12	1	/	15*	-4	-1	/
COc1ccc([N+](=O)[O-])cc1NS(=O)(=O)c1ccc(C(=O)N2CCCC2)cc1	/	0	1	24	34*	17
CC(=O)C1=C(O)C(=O)N(CCCn2ccnc2)C1c1ccc(Br)cc1 (configuration not stated)	/	43*	3	10	-1	6
COC(=O)[C@]1(C)CCC[C@@]2(C)C3CC[C@@]4(C)C[C@]3(CCC21)CC(=O)N4 (some centres not stated)	0	0	/	-28*	0	10
CCOC(=O)c1c(C)[nH]c(C(=O)C(C)OC(=O)c2cnc(C)cn2)c1C (configuration not stated)	/	0	-1	-26*	8	-4
COCc1ccc(CN2CCc3c([nH]c4ccccc34)C2CC(C)C)o1 (configuration not stated)	0	43*	-5	9	-11	0
CCC1(C)Cc2c(sc3[nH]c(=O)[nH]c(=O)c23)CS1 (configuration not stated)	/	/	/	/	/	100*
O=[N+]([O-])c1cccc(S(=O)(=O)N2CCN(S(=O)(=O)N3CCOCC3)CC2)c1	/	0	16*	3	-4	-1
CC(=O)N1[C@@H]2c3ccc(-c4ccncc4)c(=O)n3C[C@@H]2[C@@H](CO)[C@@H]1C(=O)NC1Cc2ccccc2C1	0	0	-56	2	/	1
COc1ccc(OC)c(NC(=O)COC(=O)Cn2nnc(-c3ccccc3)n2)c1	/	0	-4	5	-5	5
COc1ccc(C#Cc2ccc3c(c2)[C@H]2[C@H](CCN2S(=O)(=O)c2ccc(OC)cc2)[C@@H](CO)N3C)cc1	1	0	6	4	1	-2
CS(=O)(=O)N1[C@@H](CO)[C@@H](c2ccccc2)C12CN(C(=O)c1ccccc1F)C2	0	0	19*	0	-2	/
C[C@H]1CN([C@@H](C)CO)C(=O)c2cc(NC(=O)CCCN(C)C)ccc2O[C@H]1CN(C)C	0	0	12	7	-6	1
C[C@@H]1CN([C@@H](C)CO)C(=O)Cc2cc(NC(=O)CCC(F)(F)F)ccc2O[C@H]1CN(C)C(=O)Nc1ccccc1	0	0	-1	5	/	-14
Cc1ccc(O)c(C=Nc2cc(C)ccc2O)c1	/	/	/	/	/	34
O=C1/C(=C\c2cc([N+](=O)[O-])ccc2O)SC(=S)N1Cc1ccc(Cl)cc1	0	0	16*	-52	-7	-20
SMILES	E-selectin induc	FGF22 binding	SIRT5 inh	Ecoli rRNA inh	FN deposition inh	Statin myotox sup
COc1ccc(CCNC(=O)COC(=O)/C=C/c2cccs2)cc1	-1	43*	0	-5	-3	/
COc1ccc(S(=O)(=O)N(C)C[C@@H]2Oc3ccc(NC(=O)CCCCCC(=O)Nc4ccccc4N)cc3CC(=O)N([C@H](C)CO)C[C@@H]2C)cc1	0	0	-1	3	/	-42
CCCNC(=O)N1CC2(CN(Cc3ccc(F)cc3)C2)c2c([nH]c3cc(OC)ccc23)[C@H]1CO	0	0	4	-1	/	/
CC(C)NC(=O)N[C@H]1C=C[C@@H](CC(=O)NCCCN(C)C)O[C@@H]1CO	0	0	1	0	-8	-2
O=C(Nc1nnc(-c2cccs2)o1)c1ccco1	0	0	/	8	7	69*
CN/N=C/c1ccc(C#N)cc1	9	43*	-4	8	2	/
CN1C(=O)c2cc(NC(=O)c3ccc(Cl)cc3)ccc2OC[C@@H]2O[C@@H](CC(=O)O)CC[C@@H]21	0	0	/	-1	1	-6
CCCCCCCCOC(=O)c1nc(Cl)c(Cl)c(N)c1Cl	/	1.5*	/	-7	11	/
COCC(=O)N1CC(=O)N2[C@H](CO)[C@@H](c3ccc(C#CCc4ccccc4)cc3)[C@H]2C1	0	0	-5	0	/	/
Cc1nn(C)c(C)c1/C=C/C(=O)O	/	43*	5	10	22	2
